Laboratory results from ChEMBL document CHEMBL4673214, “Synthesis and antibacterial bioactivities of cationic deacetyl linezolid amphiphiles” (Eur J Med Chem, 2018).
Converted amounts (≈) assume the structure as drawn. The source made the active and inactive calls. The calls are words filed in the database; no cut-off is given here.

Assays:
Klebsiella pneumoniae [1] = experiment: Antibacterial activity against carbapenem-resistant Klebsiella pneumoniae clinical isolate 10 assessed as reduction in bacterial growth incubated for 16 to 20 hrs by CLSI-based broth microdilution method; format: functional; conditions: time 16-20 hrs
In short: (§1)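 Clinical isolates tested by broth microdilution in cation-adjusted Mueller-Hinton broth. Cultures grown 4-6 h (~10^8 CFU/mL) were diluted to ~10^6 CFU/mL and mixed 1:1 with compound serial dilutions made from 256 down to 0.5 µg/mL (pre-mixing). Plates held at 37 °C for 16-20 h, then read for growth. Each concentration run in duplicate, whole experiment at least twice.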

Staphylococcus aureus [2] = experiment: Antibacterial activity against methicillin-resistant Staphylococcus aureus clinical isolate 8 assessed as reduction in bacterial growth incubated for 16 to 20 hrs by CLSI-based broth microdilution method; format: functional; conditions: time 16-20 hrs; in short: as §1
Enterobacteriaceae [3] = experiment: Antibacterial activity against NDM1 producing carbapenem-resistant Enterobacteriaceae clinical isolate 10 assessed as reduction in bacterial growth incubated for 16 to 20 hrs by CLSI-based broth microdilution method; format: functional; conditions: time 16-20 hrs; in short: as §1
Staphylococcus aureus [4] = experiment: Antibacterial activity against methicillin-resistant Staphylococcus aureus clinical isolate 4 assessed as reduction in bacterial growth incubated for 16 to 20 hrs by CLSI-based broth microdilution method; format: functional; conditions: time 16-20 hrs; in short: as §1
Enterobacteriaceae [5] = experiment: Antibacterial activity against NDM1 producing carbapenem-resistant Enterobacteriaceae clinical isolate 5 assessed as reduction in bacterial growth incubated for 16 to 20 hrs by CLSI-based broth microdilution method; format: functional; conditions: time 16-20 hrs; in short: as §1
Enterobacteriaceae [6] = experiment: Antibacterial activity against NDM1 producing carbapenem-resistant Enterobacteriaceae clinical isolate 3 assessed as reduction in bacterial growth incubated for 16 to 20 hrs by CLSI-based broth microdilution method; format: functional; conditions: time 16-20 hrs; in short: as §1
Staphylococcus aureus [7] = experiment: Antibacterial activity against methicillin-resistant Staphylococcus aureus clinical isolate 6 assessed as reduction in bacterial growth incubated for 16 to 20 hrs by CLSI-based broth microdilution method; format: functional; conditions: time 16-20 hrs; in short: as §1
Klebsiella pneumoniae [8] = experiment: Antibacterial activity against carbapenem-resistant Klebsiella pneumoniae clinical isolate 1 assessed as reduction in bacterial growth incubated for 16 to 20 hrs by CLSI-based broth microdilution method; format: functional; conditions: time 16-20 hrs; in short: as §1
Staphylococcus aureus [9] = experiment: Antibacterial activity against Staphylococcus aureus ATCC 29213 assessed as reduction in bacterial growth incubated for 16 to 20 hrs by CLSI-based broth microdilution method; format: functional; conditions: time 16-20 hrs
In short: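 Broth microdilution following CLSI, in cation-adjusted Mueller-Hinton broth. Inoculum from a 4-6 h culture (~10^8 CFU/mL), diluted to ~10^6 CFU/mL. Water stocks were serially diluted in MHB (256 to 0.5 µg/mL) and mixed 1:1 with the inoculum. Plates ran 16-20 h at 37 °C. MIC was read visually. Each concentration was tested in duplicate, and the experiment was repeated at least twice.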

Klebsiella pneumoniae [10] = experiment: Antibacterial activity against carbapenem-resistant Klebsiella pneumoniae clinical isolate 6 assessed as reduction in bacterial growth incubated for 16 to 20 hrs by CLSI-based broth microdilution method; format: functional; conditions: time 16-20 hrs; in short: as §1
Klebsiella pneumoniae [11] = experiment: Antibacterial activity against carbapenem-resistant Klebsiella pneumoniae clinical isolate 7 assessed as reduction in bacterial growth incubated for 16 to 20 hrs by CLSI-based broth microdilution method; format: functional; conditions: time 16-20 hrs; in short: as §1
Cell membrane = experiment: Induction of inner membrane permeabilization in Escherichia coli ATCC 25922 at 20 ug/ml measured for 12 mins by propidium iodide staining based fluorescence microscopic analysis; conditions: dose 20.0 µg/ml
In short: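 Mid-log bacteria were washed and resuspended at ~10^8 CFU/mL and preincubated with propidium iodide (10 µM stock) for 30 min (S. aureus) or 40 min (E. coli). Fluorescence (ex 535/em 617 nm) was read on a plate for an 8 min baseline, then every 2 min for 12 min after compound at 20 µg/mL final. Water served as control.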

Staphylococcus aureus [12] = experiment: Antibiofilm activity against 24 hrs preformed biofilm of Staphylococcus aureus ATCC 29213 assessed as biofilm viability at 128 ug/ml incubated for 24 hrs by crystal violet staining analysis (reference value: 18.9 1og10CFU); format: functional; conditions: dose 128 µg/ml
Staphylococcus aureus [13] = experiment: Antibacterial activity against Staphylococcus aureus ATCC 29213 assessed as reduction in bacterial growth compound preincubated with 50% sheep plasma for 6 hrs followed by incubation for 20 to 24 hrs by agar plate method; format: functional; conditions: time 20-24 hrs
In short: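 Sheep plasma came from centrifuged defibrinated blood. Compound at 512 µg/mL in 50% water/50% plasma was preincubated at 37 °C for 0, 3 or 6 h, then serially diluted (256 to 4 µg/mL). Dilutions were mixed 1:3 with S. aureus suspension (10^5 CFU/mL) and incubated 20-24 h at 37 °C. MBC was taken as no colonies after 20 µL was plated on agar.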

Escherichia coli [14] = experiment: Antibiofilm activity against 72 hrs preformed biofilm of Escherichia coli ATCC 25922 assessed as biofilm viability at 16 ug/ml incubated for 24 hrs by […] (reference value: 16.1 log10CFU); format: functional; conditions: dose 16 µg/ml
In short: (§2)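 E. coli from mid-log phase was diluted to ~10^5 CFU/mL in M9 medium with 0.02% casamino acids and 0.5% glycerol and formed biofilm without shaking for 72 h. Wells were PBS-washed, then treated with 2-128 µg/mL for 24 h at 37 °C; medium-only wells served as control. Cells were released with trypsin-EDTA and plated as tenfold dilutions. Viability was given as log10 CFU/well.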

HeLa = experiment: Cytotoxicity against human HeLa cells assessed as viable cells by measuring increase in green fluorescence intensity at 1 to 4 ug/mL incubated for 24 hrs by calcein-AM/propidium iodide staining based fluorescence microscopy; format: cell-based; conditions: dose 1-4 µg/ml
In short: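 HeLa cells in 12-well plates were treated 24 h at 1, 2 or 4 µg/mL, with untreated and 0.1% Triton X-100 controls. Cells were stained with 2 µM calcein AM and 4.5 µM propidium iodide for 15 min at 37 °C and imaged by fluorescence microscopy (calcein 500-550 nm band-pass; PI 590-800 nm long-pass). Three repeats.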

Staphylococcus aureus [15] = experiment: Antibiofilm activity against 24 hrs preformed biofilm of Staphylococcus aureus ATCC 29213 assessed as biofilm viability at 4 ug/ml incubated for 24 hrs by crystal violet staining analysis (reference value: 18.9 1og10CFU); format: functional; conditions: dose 4 µg/ml
Escherichia coli [16] = experiment: Antibiofilm activity against 72 hrs preformed biofilm of Escherichia coli ATCC 25922 assessed as biofilm viability at 8 ug/ml incubated for 24 hrs by […] (reference value: 16.1 log10CFU); format: functional; conditions: dose 8 µg/ml; in short: as §2
Escherichia coli [17] = experiment: Antibiofilm activity against Escherichia coli ATCC 25922 assessed as inhibition of biofilm formation incubated for 24 hrs by crystal violet staining assay; format: functional
In short: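 Twofold serial dilutions in MHB received 1:1000-diluted exponential-phase bacteria and were incubated 24 h at 37 °C. Wells were rinsed, stained with 0.1% crystal violet for 10 min and dissolved in ethanol, and OD540 was read. MBIC80 was the concentration inhibiting 80% of biofilm formation versus untreated wells, taken from dose-response curves.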

| SMILES | MIC (Klebsiella pneumoniae [1]) | MIC (Staphylococcus aureus [2]) | MIC (Enterobacteriaceae [3]) | MIC (Staphylococcus aureus [4]) | MIC (Enterobacteriaceae [5]) | MIC (Enterobacteriaceae [6]) | MIC (Staphylococcus aureus [7]) | MIC (Klebsiella pneumoniae [8]) | MIC (Staphylococcus aureus [9]) | MIC (Klebsiella pneumoniae [10]) | MIC (Klebsiella pneumoniae [11]) | Activity (Cell membrane) | Activity (Staphylococcus aureus [12]) | MBC (Staphylococcus aureus [13]) | Activity (Escherichia coli [14]) | Activity (HeLa) | Activity (Staphylococcus aureus [15]) | Activity (Escherichia coli [16]) | MBIC80 (Escherichia coli [17]) | MBIC90 (Escherichia coli [17]) |
| --- | --- | --- | --- | --- | --- | --- | --- | --- | --- | --- | --- | --- | --- | --- | --- | --- | --- | --- | --- | --- |
| C[C@@H](O)[C@H]1C(=O)N2C(C(=O)O)=C(S[C@@H]3CN[C@H](C(=O)N(C)C)C3)[C@H](C)[C@H]12 [MEROPENEM] | 64 µg/mL (≈ 167 µM) | 64 µg/mL (≈ 167 µM) | > 64 µg/mL | 32 µg/mL (≈ 83.4 µM) | 8 µg/mL (≈ 20.9 µM) | 64 µg/mL (≈ 167 µM) | 32 µg/mL (≈ 83.4 µM) | > 64 µg/mL | 0.125 µg/mL (≈ 0.326 µM) | > 64 µg/mL | > 64 µg/mL | inactive | – | – | – | – | – | – | – | – |
| CCCCCCCCCCCN(C[C@H]1CN(c2ccc(N3CCOCC3)c(F)c2)C(=O)O1)C(=O)[C@@H](N)CCCCN.Cl.Cl | 16 µg/mL | 4 µg/mL | 16 µg/mL | 4 µg/mL | 8 µg/mL | 16 µg/mL | 2 µg/mL | 16 µg/mL | 2 µg/mL | 16 µg/mL | 16 µg/mL | Active | 4.7 log10CFU | 64 µg/mL | 7.1 log10CFU | Non-Toxic | 12.9 log10CFU | 8 log10CFU | 61.9 µg/mL | 72.6 µg/mL |
